Laboratory results from ChEMBL document CHEMBL4020823, “Highly Selective, Potent, and Oral mTOR Inhibitor for Treatment of Cancer as Autophagy Inducer” (J Med Chem, 2018).
Calls of active or inactive are those of the source. The calls are words filed in the database; no cut-off is given here.

What was measured:
[1] = system: SK-OV-3; experiment: Growth inhibition of human SKOV3 cells after 72 hrs by CCK8 assay; format: functional, cell-based; conditions: SK-OV-3, 72 h
Procedure, shortened: (§1)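 Cells were seeded at 2000–3000 per well and grown 24 h in serum-containing medium. They were then exposed to serially diluted compound for 72 h at 37 °C, 5% CO2. CCK8 reagent was added for 1–4 h and absorbance read at 450 nm. Inhibition = (AC − AS)/(AC − Ab) × 100%. IC50 is the average of at least three independent determinations.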

[2] = system: MDA-MB-231; experiment: Growth inhibition of human MDA-MB-231 cells after 72 hrs by CCK8 assay; format: functional, cell-based; conditions: MDA-MB-231, 72 h; procedure, shortened: as §1
[3] = system: MCF7; experiment: Cell cycle arrest in human MCF7 cells assessed as accumulation at G0/G1 phase at 0.5 uM after 24 hrs by propidium iodide-staining based flow cytometric analysis; format: functional
Procedure, shortened: (§2)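 Cells were seeded at 5 × 10^5 cells/mL. At 24 h after plating they were treated with increasing concentrations for 24 h, washed in PBS, and fixed in ice-cold 70% ethanol for at least 24 h. They were stained with propidium iodide plus RNase A for 30 min at 37 °C and analysed by flow cytometry for phase distribution.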

[4] = system: SiHa; experiment: Cell cycle arrest in human SiHa cells assessed as accumulation at G0/G1 phase at 0.5 uM after 24 hrs by propidium iodide-staining based flow cytometric analysis; format: functional; procedure, shortened: as §2
[5] = system: MCF7; experiment: Induction of autophagy in human MCF7 cells assessed as increase in LC3-2 level at 0.5 uM after 48 hrs by Western blot analysis; format: functional, cell-based
Procedure, shortened: (§3)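 Cells treated with test agents at several concentrations for 2 days (48 h). LC3B-II detected by Western blot on lysates, with β-actin as internal control. Membranes blocked in 5% skim milk, primary antibodies at 4 °C overnight, peroxidase-conjugated anti-mouse or anti-rabbit IgG secondary, ECL detection.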

[6] = system: HeLa; experiment: Cell cycle arrest in human HeLa cells assessed as decrease in S-phase at 1 uM after 24 hrs by propidium iodide-staining based flow cytometric analysis; format: functional; procedure, shortened: as §2
[7] = system: MCF7; experiment: Growth inhibition of human MCF7 cells after 72 hrs by CCK8 assay; format: functional, cell-based; conditions: MCF7, 72 h; procedure, shortened: as §1
[8] = system: T47D; experiment: Induction of autophagy in human T47D cells assessed as increase in LC3-2 puncta level at 0.5 uM after 48 hrs by immunofluorescence staining based microscopic analysis; format: functional, cell-based
Procedure, shortened: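 Cells seeded on glass coverslips in complete 1640 or DMEM and incubated with inhibitors at different concentrations for 48 h. Fixed in 4% paraformaldehyde, permeabilized with 0.15% Triton X-100, blocked in 4% BSA/PBS for 1 h at room temperature. Anti-LC3B (1:200) overnight, then FITC-conjugated secondary, DAPI nuclear stain. LC3B-II puncta viewed by fluorescence microscopy.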

[9] = system: OVCAR-5; experiment: Growth inhibition of human OVCAR5 cells after 72 hrs by CCK8 assay; format: functional, cell-based; conditions: OVCAR-5, 72 h; procedure, shortened: as §1
[10] = system: T47D; experiment: Growth inhibition of human T47D cells after 72 hrs by CCK8 assay; format: functional, cell-based; procedure, shortened: as §1
[11] = system: HeLa; experiment: Cell cycle arrest in human HeLa cells assessed as accumulation at G0/G1 phase at 1 uM after 24 hrs by propidium iodide-staining based flow cytometric analysis; format: functional; procedure, shortened: as §2
[12] = system: T47D; experiment: Cell cycle arrest in human T47D cells assessed as decrease in S-phase at 0.5 uM after 24 hrs by propidium iodide-staining based flow cytometric analysis; format: functional; procedure, shortened: as §2
[13] = system: HeLa; experiment: Induction of autophagy in human HeLa cells assessed as increase in LC3-2 level at 2 uM after 48 hrs by Western blot analysis; format: functional, cell-based
Procedure, shortened: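 Cells were treated for 48 h (2 days) with varying concentrations. Whole-cell lysates were immunoblotted for LC3B-II with β-actin as the internal control. Membranes were blocked in 5% skim milk, incubated with primary antibody overnight at 4 °C, then with peroxidase-conjugated secondary, and developed by ECL.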

[14] = system: MDA-MB-231; experiment: Cell cycle arrest in human MDA-MB-231 cells assessed as accumulation at G0/G1 phase at 0.5 uM after 24 hrs by propidium iodide-staining based flow cytometric analysis; format: functional; procedure, shortened: as §2
[15] = system: MDA-MB-231; experiment: Cell cycle arrest in human MDA-MB-231 cells assessed as decrease in S-phase at 0.5 uM after 24 hrs by propidium iodide-staining based flow cytometric analysis; format: functional; procedure, shortened: as §2
[16] = system: MDA-MB-231; experiment: Induction of autophagy in human MDA-MB-231 cells assessed as increase in LC3-2 level at 0.5 uM after 48 hrs by Western blot analysis; format: functional, cell-based; procedure, shortened: as §3
[17] = system: NCI-H460; experiment: Growth inhibition of human H460 cells after 72 hrs by CCK8 assay; format: functional, cell-based; conditions: NCI-H460, 72 h; procedure, shortened: as §1
[18] = system: SiHa; experiment: Cell cycle arrest in human SiHa cells assessed as decrease in S-phase at 0.5 uM after 24 hrs by propidium iodide-staining based flow cytometric analysis; format: functional; procedure, shortened: as §2
[19] = system: T47D; experiment: Cell cycle arrest in human T47D cells assessed as accumulation at G0/G1 phase at 0.5 uM after 24 hrs by propidium iodide-staining based flow cytometric analysis; format: functional; procedure, shortened: as §2
[20] = system: T47D; experiment: Antitumor activity against human T47D cells xenografted in BALB/c nude mouse assessed as decrease in tumor growth at 60 mg/kg, po administered via gavage after 3 weeks relative to control; format: functional; conditions: 504 h, read-out: TGI
[21] = system: SiHa; experiment: Growth inhibition of human SiHa cells after 72 hrs by CCK8 assay; format: functional, cell-based; procedure, shortened: as §1
[22] = system: HeLa; experiment: Growth inhibition of human HeLa cells after 72 hrs by CCK8 assay; format: functional, cell-based; procedure, shortened: as §1
[23] = system: T47D; experiment: Induction of autophagy in human T47D cells assessed as increase in LC3-2 level at 0.5 uM after 48 hrs by Western blot analysis; format: functional, cell-based; procedure, shortened: as §3
[24] = system: MCF7; experiment: Cell cycle arrest in human MCF7 cells assessed as decrease in S-phase at 0.5 uM after 24 hrs by propidium iodide-staining based flow cytometric analysis; format: functional; procedure, shortened: as §2
[25] = system: SiHa; experiment: Induction of autophagy in human SiHa cells assessed as increase in LC3-2 level at 1 uM after 48 hrs by Western blot analysis; format: functional, cell-based; procedure, shortened: as §3
[26] = system: T47D; experiment: Antitumor activity against human T47D cells xenografted in BALB/c nude mouse assessed as tumor weight at 60 mg/kg, po administered via gavage after 3 weeks (reference value: 1.23 g); format: functional

CO[C@H]1C[C@@H]2CC[C@@H](C)[C@@](O)(O2)C(=O)C(=O)N2CCCC[C@H]2C(=O)O[C@H]([C@H](C)C[C@@H]2CC[C@@H](O)[C@H](OC)C2)CC(=O)[C@H](C)/C=C(\C)[C@@H](O)[C@@H](OC)C(=O)[C@H](C)C[C@H](C)/C=C/C=C/C=C/1C [SIROLIMUS]
IC50 [1]: > 10 µM | IC50 [2]: > 10 µM | Activity [3]: Active | Activity [4]: Active | Activity [5]: Active | Activity [6]: Active | IC50 [7]: 4.98 µM | Activity [8]: Dose-dependent effect | IC50 [9]: > 10 µM | IC50 [10]: 1.58 µM | Activity [11]: Active | Activity [12]: Active | Activity [13]: Active | Activity [14]: Active | Activity [15]: Active | Activity [16]: Active | IC50 [17]: > 10 µM | Activity [18]: Active | Activity [19]: Active | inhibition in vivo at 60 mg/kg [20]: 72.4% | IC50 [21]: 1.76 µM | IC50 [22]: > 10 µM | Activity [23]: Active | Activity [24]: Active | Activity [25]: Active | Activity [26]: 0.36 g
